Only some compounds are listed: those with a hit (about 2.1% of all), similar ones and a draw of the others.
DENV2 CPE: protects cells from dengue virus 2 cytopathic effect; CPE inhibition, % at 9.99 µM; AID 651640; actives 1.7% (n = 350,000); DENV2-infected cells, cytopathic effect rescue, plate reader; in the data active means CPE inhibition above about 20%, passing the limit was not always enough; inconclusive means no clear call, values can overlap the other calls; tested in BHK-21 cells;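 further: 0% = median of neutral control wells and 100% = median of positive control wells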
Xi reactivation: X-chromosome reactivation activator. XiGFP mouse fibroblasts, % GFP-positive cells imaging, 3 d; cells co-treated with 5-aza-dC sensitizer; scaled so ellipticine positive control = 100%. activation, % at 7.58 µM. actives 0.055% (n = 360,000);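 active means mean normalized replicate activation at least 10% and every replicate at or above 10%; inconclusive means only one of the two criteria met; inactive means mean below 10% and not all replicates reach 10%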;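 further: 0% = median of on-plate neutral control wells and 100% = ellipticine 6 µM median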
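material = 68-5-11 XiGFP fibroblast line | medium = DMEM plus 5-aza-dC sensitizer | schedule = 3 days compound exposure | benchmarks = positive control ellipticine, 6 µM final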
C2C12 statin: suppressors of simvastatin-induced myotoxicity in C2C12 myotubes | ATP luminescence, 48 h; scaled: DMSO 0, geranylgeraniol control 100 | rescue of ATP level, % at 7.49 µM | actives 0.78% (n = 330,000);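 active means mean ATP rescue above about 67%, or every replicate alone reaching that limit, limit read from the data, passing the limit was not always enough; inconclusive means no clear call, values can overlap the other calls; inactive means mean under the limit and some replicate under it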;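 further: myotubes were challenged with 10 µM simvastatin during compound exposure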
Cneo AK release: Cryptococcus neoformans lysis via adenylate kinase release; C. neoformans lysis, adenylate kinase release luminescence, 4 h; normalised: neutral wells 0, clomiphene wells 100; lysis activity, % at 15 µM; actives 0.2% (n = 360,000);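 active means mean lysis activity across replicates of at least 80%, whatever share of replicates individually reach that level; inactive means mean lysis activity below 80%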
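Test system: log-phase Cryptococcus neoformans yeast cells; Quantity: yeast cell density of 5 × 10^6 cells/mL; Buffer or medium: YPD; Doses: single compound concentration per well; Timing: 4 h at 37 °C static, read 1 h later; Measured by: AK luminescence; Read-out basis: lysis from increased AK signal; Control set: Clomiphene as positive control.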
* marks the source's active call; other numbers are inactive results; ? = inconclusive; . = no result shown; ! = not active in a repeat.

SMILES	DENV2 CPE	Xi reactivation	C2C12 statin	Cneo AK release
CC(C)NC(=O)Nc1ccc2c(c1)C(=O)N([C@@H](C)CO)C[C@H](C)[C@@H](CN(C)Cc1ccc(C(=O)Nc3ccccc3N)cc1)O2	3.4	-0.1	.	1.5
COc1ccccc1NC(=O)N1C[C@H]2[C@@H](c3ccccc31)[C@H](CO)N2C(C)=O	20.5*	0.3	10.6	50.2
O=C(OCc1c(F)cccc1Cl)c1cc([N+](=O)[O-])ccc1N1CCOCC1	67.8*	-0.6	5.2	4.9
CCC(=O)N[C@H]1CC[C@H](CC(=O)NCc2ccc(OC)cc2)O[C@H]1CO	4.0	-0.4	-0.8	0.0
Cc1c(Nc2ccc3nonc3c2[N+](=O)[O-])c(=O)n(-c2ccccc2)n1C	2.1	0.4	.	.
CCc1csc(N2[C@H](C#N)[C@@H](c3ccc(-c4ccc(F)cc4)cc3)[C@H]2CO)n1	-14.3	0.0	12.0	2.8
c1ccc2c(c1)CCN(Cc1nnnn1Cc1ccc3c(c1)OCO3)C2	.	.	125.0*	3.3
CO[C@@H]1CN(C)C(=O)c2ccc(NC(=O)Nc3ccccc3F)cc2OC[C@H](C)N(C)C[C@@H]1C	-5.4	0.1	-16.5	53.9
COCCC(=O)N1CCC(Oc2ccc(C(=O)N3CCCCCC3)cc2)CC1	2.8	0.3	1.2	-0.9
Cc1occc1-c1nnc(SCC(=O)c2ccc(Cl)cc2)n1CC1CCCO1 (stereo unspecified)	.	.	136.5*	-0.4
COc1ccc(NC(=O)Nc2ccc3c(c2)C(=O)N([C@H](C)CO)C[C@@H](C)[C@H](CN(C)C(=O)C2CCCCC2)OCCCC[C@H](C)O3)cc1	20.7*	-0.1	15.1	1.7
C[C@@H]1CN([C@H](C)CO)C(=O)c2cc(NS(=O)(=O)c3cccs3)ccc2O[C@@H](C)CCCCO[C@@H]1CN(C)C(=O)C1CCCCC1	-5.0	0.0	.	1.0
C/C=C\C(=O)Nc1cccc(C2=NOC3(C2)C[C@@H](C(N)=O)N(C(=O)c2ccc(Cl)cc2)C3)c1 (stereo partly specified)	-7.0	-0.3	12.2	-0.7
CCC(=O)N1CC2(C1)[C@@H](c1ccc(-c3cccc(C)c3)cc1)[C@@H](CO)N2S(C)(=O)=O	27.2*	0.1	.	.
C[C@@H]1CN([C@H](C)CO)C(=O)c2cc(NC(=O)CCCN(C)C)ccc2O[C@@H](C)CCCCO[C@H]1CN(C)S(=O)(=O)c1cccs1	34.3*	-1.0	.	.
C[C@H]1CN([C@@H](C)CO)C(=O)c2cccc(NC(=O)C3CCOCC3)c2O[C@H]1CN(C)C(=O)Nc1ccccc1	-0.3	-1.0	3.9	-0.1
COc1cccc(S(=O)(=O)N2C[C@@H](O)COC[C@H]3O[C@H](CC(=O)N4CCN(C)CC4)CC[C@@H]32)c1	20.3*	0.0	9.1	84.6*
ClC(CCN1CCN(Cc2ccccc2)CC1)c1ccccc1 (stereo unspecified)	30.7*	0.4	.	.
C[C@@H]1CN([C@H](C)CO)C(=O)c2cc(N(C)C)ccc2O[C@H]1CN(C)Cc1ccc(C(=O)Nc2ccccc2N)cc1	2.6	-0.4	33.3	-2.0
CNC[C@@H]1Oc2ccc(NC(=O)Nc3ccc4c(c3)OCO4)cc2CC(=O)N([C@H](C)CO)C[C@H]1C	3.9	-1.0	5.2	0.1
CC(C)c1cn(CC[C@H]2CC[C@@H](NC(=O)C3CCOCC3)[C@H](CO)O2)nn1	2.5	-0.1	.	.
C[C@@H]1CN([C@@H](C)CO)C(=O)c2cccc(NC(=O)NC3CCCCC3)c2O[C@H]1CN(C)CC1CCCCC1	44.4*	-1.0	-13.4	1.0
COc1ccc([C@H]2C[C@@H](O)[C@H](n3cc(COC(=O)c4ccccc4)nn3)CN2Cc2cccs2)cc1	56.2*	0.0	3.3	0.2
Cc1noc(C)c1S(=O)(=O)Nc1ccc2c(c1)C(=O)N([C@H](C)CO)C[C@H](C)[C@@H](CN(C)Cc1ccncc1)OCCCC[C@@H](C)O2	-6.8	0.1	.	-2.3
C[C@@H]1CCCCO[C@@H](CN(C)C(=O)Nc2ccc(C(F)(F)F)cc2)[C@H](C)CN([C@@H](C)CO)C(=O)c2cc(NC(=O)c3ccccc3)ccc2O1	2.0	-1.2	75.5*	0.2
SMILES	DENV2 CPE	Xi reactivation	C2C12 statin	Cneo AK release
CO[C@H]1CC[C@@H]2CCOc3c(C#N)cccc3C(=O)N(C)C[C@@H](OC)[C@@H](C)C(=O)N(C)C[C@H]1O2	3.5	0.1	6.8	2.1
COc1ccccc1-[n+]1c(C)cc(/C=C2\Sc3ccccc3N2C)cc1C	15.0	101.2*	-154.9	-4.2
CCOC(=O)c1ccc(NC(=O)c2nc[nH]c2C(=O)NC2CCN(C(=O)OC(C)(C)C)CC2)cc1	68.5*	0.0	2.2	-1.8
O=C(O)COc1c(-c2ccccc2)oc2ccccc2c1=O	.	.	74.7*	5.7
CN(C)CC(=O)Nc1ccc2c(c1)[C@H]1C[C@@H](CC(=O)N3CCc4ccccc4C3)O[C@H](CO)[C@H]1O2	2.4	0.0	-4.5	-1.7
COc1ccc(C(=O)Nc2ccccc2C(=O)NCCCn2ccnc2)cc1	.	.	.	-0.2
C[C@H]1CN([C@@H](C)CO)C(=O)c2c(c3ccccc3n2C)-c2ccccc2CO[C@@H]1CN(C)Cc1cccc(O)c1	4.8	0.4	.	.
COc1cc2c3nnc(-c4ccc(F)cc4)c-3cn(Cc3ccccc3)c2cc1OC	4.1	90.7*	10.0	-0.1
O=C(CCCCCN1C(=O)c2ccccc2C1=O)Nc1ccc2c(c1)OCCO2	.	.	109.0*	-2.2
O=C(Cc1ccccn1)N[C@@H]1CC[C@@H](CCn2cc(-c3ccc(F)cc3)nn2)O[C@@H]1CO	1.0	0.1	.	.
O=C(C#Cc1ccccc1)Nc1cccc(F)c1	-14.8	-0.1	159.2*	-3.5
Cc1noc(C)c1NC(=O)Nc1ccc2c(c1)C(=O)N(C)[C@@H]1CC[C@@H](CC(=O)N[C@H]3CCN(Cc4ccccc4)C3)O[C@@H]1CO2	-5.1	0.0	-8.2	4.1
O=C1Cc2ccccc2C(=O)N1OCc1ccc(Cl)cc1	1.7	0.1	-2.1	.
COCC#Cc1ccc([C@@H]2[C@H]3CN(C(=O)c4cccnc4)CC(=O)N3[C@H]2CO)cc1	-9.8	0.3	.	.
C/C=C/c1ccc(C2[C@H]3CNC[C@@H]2N3Cc2nccs2)cc1 (stereo partly specified)	39.1*!	0.1	.	.

Screening results from PubChem BioAssay.
